In the library only some 5.8% were active in any assay of this set; here they are far more common.
GASC1 inh = inhibitors of GASC-1 (KDM4C) histone demethylase, primary screen, biochemical, single concentration HTS | inhibition, % at 12.5 µM | AID 720574, 2013 | Lysine-specific demethylase 4C (Homo sapiens), Q9H3R0 | GST-KDM4C 2-372, H3K9me3 peptide, LANCE TR-FRET | 96,000 tested, 0.15% active;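 active means mean replicate inhibition above about 25%, with at least 55% of replicates also reaching it, limit read from the data, passing the limit was not always enough; inconclusive means only one of those two conditions met; inactive means neither condition met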
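material = GST-tagged GASC-1 (JMJD2C) catalytic fragment, aa 2-372 | amount = enzyme final amount 10 nM | medium = HEPES buffer, pH 7.5, plus ascorbate | also added = H3K9me3 peptide substrate, Fe(II), 2-oxoglutarate | dosing = single dose | times = 30 min demethylation and 1 h detection at room temperature | detection = LANCE TR-FRET | read-out basis = Fall in 671/618 emission ratio as inhibition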
Pf Dd2 growth = P. falciparum Dd2 growth inhibitors, primary screen, SYBR Green fluorescence, single dose replicates. 72 h; hits give low values. activity change, % at 10 µM. 94,000 tested, 2.3% active; in the data active means activity change below about -80%; inconclusive means no clear call, values can overlap the other calls
T cruzi growth-1 = T. cruzi intracellular proliferation inhibitors, primary screen, cell-based, beta-gal Tulahuen parasites, NIH3T3 host, luminescence | T. cruzi beta-gal in NIH3T3, GalScreen luminescence, 90 h | inhibition, % at 8.34 µM | 77,000 tested, 5.9% active;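 active means mean inhibition above about 93%, with at least 55% of replicates each passing it, limit read from the data, passing the limit was not always enough; inconclusive means only one of those two conditions holds; inactive means neither condition holds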
IDH1 R132H inh = inhibitors of IDH1 R132H reductase, primary screen, biochemical, plate reader, single point; Isocitrate dehydrogenase [NADP] cytoplasmic (Homo sapiens), O75874; inhibition, % at 10 µM; AID 624101, 2012; diaphorase/resazurin fluorescence, 60 min; 70,000 tested, 0.18% active; in the data active means inhibition above about 34%; inconclusive means no clear call, values can overlap the other calls; inactive means below about 11%;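 further: 0% = DMSO and 100% = no enzyme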
Target sequence (O75874 whole entry R132H): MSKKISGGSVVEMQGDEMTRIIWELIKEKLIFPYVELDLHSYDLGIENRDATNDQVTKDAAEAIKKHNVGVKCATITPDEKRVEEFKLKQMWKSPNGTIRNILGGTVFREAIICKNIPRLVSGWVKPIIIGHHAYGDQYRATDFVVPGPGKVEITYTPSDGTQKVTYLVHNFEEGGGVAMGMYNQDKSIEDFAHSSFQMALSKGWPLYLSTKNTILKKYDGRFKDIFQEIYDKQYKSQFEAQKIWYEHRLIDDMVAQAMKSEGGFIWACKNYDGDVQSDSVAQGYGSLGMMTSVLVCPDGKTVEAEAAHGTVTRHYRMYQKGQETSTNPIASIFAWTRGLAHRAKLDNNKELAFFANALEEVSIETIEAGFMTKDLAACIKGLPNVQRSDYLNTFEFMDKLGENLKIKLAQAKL
T cruzi growth-2 = T. cruzi intracellular proliferation inhibitors, confirmation, cell-based, NIH3T3 host, beta-gal parasite, luminescence, cherry-pick. shares compounds with T cruzi growth-1. inhibition, % at 8.35 µM. AID 651739, 2012. 5,600 tested, 72% active. T. cruzi beta-gal in NIH3T3, GalScreen luminescence, 90 h;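 active means mean replicate inhibition above about 95% and at least 55% of replicates individually reaching it, limit read from the data; inconclusive means only one of the two criteria is met; inactive means neither criterion is met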
T cruzi growth-3 = inhibitors of intracellular T. cruzi replication, confirmation, NIH3T3 host cells, beta-gal parasites, cherry-pick, set 2; shares compounds with T cruzi growth-1; T. cruzi beta-gal in NIH3T3, GalScreen luminescence, 90 h; inhibition, % at 2.09 µM; 5,600 tested, 21% active;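 active means mean inhibition above about 95%, with at least 55% of replicates also reaching it, limit read from the data; inconclusive means meets just one of the two conditions; inactive means meets neither condition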;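 further: plate controls were neutral control median for no effect and positive control median for full effect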
3T3 cytotox = cytotoxicity in mouse NIH/3T3 fibroblasts, confirmation, cytotoxicity control for T. cruzi proliferation inhibitor project, cell-based, cherry-pick, single point; shares compounds with T cruzi growth-1; NIH/3T3 viability, CellTiter-Glo ATP luminescence, 90 h; cytotoxicity (signal decrease), % at 8.35 µM; 5,600 tested, 14% active; AID 651742, 2012;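 active means mean signal decrease across replicates above about 35% based on untreated-well scatter, with enough replicates individually passing, limit read from the data; inconclusive means no rule stated though some were filed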;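 further: 0% = median of neutral control wells and 100% = median of positive control wells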
3T3 cytotox 2 = NIH/3T3 fibroblast cytotoxicity, confirmation, cytotoxicity control, cell-based, cherry-pick, single point, set 2 | shares compounds with T cruzi growth-1 | inhibition, % at 24.9 µM | NIH/3T3 viability, CellTiter-Glo ATP luminescence, 90 h | 5,600 tested, 56% active;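 active means mean loss of cell viability signal at or above a set limit, and enough replicates individually reaching it; inconclusive means meets only the mean limit or only the replicate share; inactive means meets neither condition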;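 further: 0% = median of neutral control wells and 100% = median of positive control wells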
* = called active by the depositor; ? = inconclusive; / = not tested or not shown.

SMILES	GASC1 inh	Pf Dd2 growth	T cruzi growth-1	IDH1 R132H inh	T cruzi growth-2	T cruzi growth-3	3T3 cytotox	3T3 cytotox 2
CC(=O)Nc1ccc2c(c1)C(=O)N(C)[C@@H]1CC[C@@H](CC(=O)NCC3CCCCC3)O[C@H]1CO2	7	16	99*	/	10	29	2	-6
O=C(NCC[C@H]1CC[C@@H](NC(=O)c2cccnc2)[C@@H](CO)O1)Nc1ccc(F)cc1	-1	-6	53	0	/	/	/	/
C[C@H]1CN([C@@H](C)CO)S(=O)(=O)c2ccc(Br)cc2O[C@@H]1CN(C)Cc1ccncc1	0	-23	99*	-1	96*	55	6	9
Cc1ccc2nsnc2c1NC(=O)COc1ccc([N+](=O)[O-])cc1	/	/	/	0	/	/	/	/
CCc1cnc(N2[C@H](C#N)[C@@H](c3ccccc3)[C@H]2CO)s1	-1	20	7	/	/	/	/	/
O=C(c1cccc(F)c1)N1CCCCN2[C@H](CO)[C@H](c3ccc(-c4ccc(F)cc4)cc3)[C@H]2C1	/	-38	111*	/	102*	85	16	104*
COc1ccc(S(=O)(=O)Nc2ccc3c(c2)C(=O)N([C@@H](C)CO)C[C@H](C)[C@@H](CN(C)S(=O)(=O)c2ccc(OC)cc2)OCCCC[C@@H](C)O3)cc1	0	-64	?	4	111*	53	-33	-2
Cc1noc(C)c1S(=O)(=O)Nc1ccc2c(c1)C(=O)N([C@@H](C)CO)C[C@@H](C)[C@H](CN(C)Cc1ccc(Cl)c(Cl)c1)OCCCC[C@@H](C)O2	-2	-58	?	/	87	104*	57*	105*
CC=Cc1ccc2n(c1=O)C[C@@H]1[C@@H](CO)[C@H](C(=O)NCc3ccccc3Cl)N(S(C)(=O)=O)[C@H]21 (mixture of isomers)	0	/	98*	/	81	8	-13	2
CC=Cc1ccc2n(c1=O)C[C@H]1[C@H](CO)[C@@H](C(=O)NCCC)[C@@H]2N1C(=O)C1CC1 (mixture of isomers)	0	-2	112*	/	99*	9	14	20
CO[C@H]1CN(C)C(=O)c2cc(NC(C)=O)ccc2OC[C@H](C)N(CCc2ccccc2)C[C@@H]1C	-1	-15	3	0	/	/	/	/
C[C@H](CO)N1C[C@H](C)[C@H](CN(C)S(=O)(=O)c2ccccc2)OCCCC[C@H](C)Oc2ccc(NC(=O)Nc3cccc4ccccc34)cc2C1=O	-1	-45	90	3	/	/	/	/
COC(=O)N(C)C[C@H]1OCc2cn(nn2)CCCC(=O)N([C@@H](C)CO)C[C@H]1C	1	-6	?	-2	25	4	21	?
C[C@@H]1CN([C@@H](C)CO)C(=O)c2cccc(NC(=O)Nc3ccc(C(F)(F)F)cc3)c2O[C@@H]1CN(C)Cc1ccc(Cl)c(Cl)c1	7	-29	?	1	108*	60	5	100*
Cc1ccccc1-c1ccc([C@@H]2[C@H]3CN(C(=O)Nc4ccc(F)cc4)CCCCN3[C@H]2CO)cc1	-1	11	107*	/	90	105*	?	106*
COc1cc(OC)c2c(=O)c(OC)c(-c3ccccc3)oc2c1	/	/	/	0	/	/	/	/
C[C@H](CO)N1C[C@H](C)[C@@H](CN(C)C(=O)Cc2ccccc2)Oc2cc(C#Cc3ccccc3F)ccc2S1(=O)=O	-4	?	124*	0	85	92	-1	1
Cc1cccc(S(=O)(=O)N(C)C[C@H]2OCc3ccccc3-c3c(n(C)c4ccccc34)C(=O)N([C@H](C)CO)C[C@@H]2C)c1	-4	-76	75	/	/	/	/	/
CCCNC(=O)N(C)C[C@H]1Oc2cc(-c3ccccc3F)ccc2S(=O)(=O)N([C@H](C)CO)C[C@H]1C	0	26	/	-1	/	/	/	/

Compound activity: PubChem BioAssay, Broad Institute
